Measured values published in ChEMBL document CHEMBL1152389, “A novel and efficient synthesis of highly oxidized lignans by a methyltrioxorhenium/hydrogen peroxide catalytic system. Studies on their apoptogenic and antioxidant activity” (Bioorg Med Chem, 2009).
The source made the active and inactive calls. The rule behind the calls is not given here.

What was measured:
Assay type in all cases: functional, cell-based
[1] = system: BL-41; assay: Induction of apoptosis in human EBV deficient BL41 cells assessed as condensed and fragmented nuclei at 25 to 100 uM after 18 hrs by epifluorescent microscopy
Summary of the method: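 BL41 (EBV-negative Burkitt lymphoma) cells in RPMI with 4 mM L-glutamine, 10% FCS at 37 °C, 5% CO2. Seeded at 3 × 10^5 cells/mL and exposed 18 h to compounds in DMSO (≤0.5% v/v). Cells fixed in 4% p-formaldehyde, stained with DAPI 0.2 µg/mL. At least 500 cells in random fields scored by epifluorescence for condensed/fragmented nuclei.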

[2] = system: E2R; assay: Induction of apoptosis in human E2R cells expressing EBV assessed as condensed and fragmented nuclei at 25 to 100 uM after 18 hrs by epifluorescent microscopy
Summary of the method: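 BL41-derived E2R cells (EBV-positive, apoptosis-resistant) grown in RPMI with 4 mM L-glutamine and 10% FCS at 37 °C, 5% CO2. Seeded at 3 × 10^5 cells/mL and exposed to compounds in DMSO (≤0.5% v/v) for 18 h. Cells fixed in 4% p-formaldehyde and stained with DAPI (0.2 µg/mL). Condensed/fragmented nuclei scored in ≥500 cells from random fields by epifluorescence microscopy.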

[3] = system: E2R; assay: Antioxidant activity in human E2R cells assessed as intracellular peroxide level at 25 to 100 uM after 1 hr by flow cytometry in presence of DCFH-DA
Summary of the method: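 E2R cells (EBV-positive, apoptosis-resistant isogenic Burkitt line) in RPMI with 4 mM L-glutamine, 10% FCS, 37 °C, 5% CO2. Compounds in DMSO (0.2%) for 1 h in RPMI, then 10 µM DCFH-DA for 20 min at 37 °C. Flow cytometry, excitation 488 nm, emission 533 nm (FL-1), 10,000 events per sample.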

SMILES	Activity [1]	Activity [2]	Activity [3]
COc1cc(C[C@H]2COC(=O)[C@@H]2Cc2ccc(O)c(OC)c2)ccc1O	Active	Active	Active
COc1cc(C[C@H]2CO[C@H](c3ccc(O)c(OC)c3)[C@H]2CO)ccc1O	inactive	inactive	–
COc1cc(C(=O)[C@H]2COC(=O)[C@@H]2C(O)c2ccc(O)c(OC)c2)ccc1O (stereo partly specified)	–	Active	–
COc1cc([C@H]2c3cc(O)c(OC)cc3C[C@H]3C(=O)OC[C@H]23)ccc1O	inactive	inactive	Active
COc1cc(/C=C2\C(=O)OC[C@@H]2C(=O)c2ccc(O)c(OC)c2)ccc1O	–	Active	–
COc1cc(C[C@H]2C(=O)OC[C@@H]2[C@H](O)c2ccc(O)c(OC)c2)ccc1O	inactive	inactive	–
COc1cc([C@H]2c3cc(O)c(OC)cc3C[C@@H](CO)[C@@H]2CO)ccc1O	inactive	inactive	–
COc1cc(C[C@H]2COC(=O)[C@@H]2C(O)c2ccc(O)c(OC)c2)ccc1O (stereo partly specified)	inactive	inactive	–
COc1cc2c(cc1O)[C@H](c1ccc(O)c(O)c1)[C@H]1COC[C@@H]1C2	–	–	inactive
COc1cc([C@H]2c3cc(O)c(OC)cc3C[C@H]3COC[C@@H]32)ccc1O	Active	Active	inactive
COc1cc(C[C@H]2C(=O)OC[C@@H]2Cc2ccc(O)c(O)c2)ccc1O	–	–	Active
